Assay [1] concerns Clostridioides difficile. Nature of the assay: Antimicrobial activity against Clostridioides difficile CD10463 incubated for 20 to 24 hrs by broth microdilution method. Type of assay: functional. The essentials: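 Broth microdilution in pre-reduced BHIS using two-fold serial dilutions and ~5 × 10⁵ cfu/mL inoculum. Incubated 20–24 h at 37°C, anaerobic (8% H₂, 8% CO₂, 84% N₂). MIC read by the Lambert-Pearson method; duplicates.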

Assay [2] has as its system Clostridioides difficile. Nature of the assay: Suppression of relapse of Clostridioides difficile 630 infection in cefoperazone-treated C57BL/6J mouse model of recurrent Clostridioides difficile 630 infection assessed as reduction in body weight loss at 0.4 mg/ml, po for 5 days from day 4 to 9 after infection with spores and […]. The assay is classed as functional, organism-based. The essentials:
(§1)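 Cefoperazone 0.5 mg/ml in drinking water for 5 days, then 2-day washout, in 5-week-old male and female C57BL/6J mice. Oral gavage of 10⁵ C. difficile 630 spores on day 0. Vancomycin 0.4 mg/mL given in drinking water ad libitum on days 4–9. Body weight recorded daily and clinical signs watched for 14 days; n=6 per group.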

Assay [3] deals with Clostridioides difficile. Briefly: Suppression of relapse of Clostridioides difficile 630 infection in cefoperazone-treated C57BL/6J mouse model of recurrent Clostridioides difficile 630 infection assessed as reduction in microbial load (total vegetative cells plus spores) at 0.4 mg/ml, po for 5 days from day 4 to 9 after infection with spores and measured on day 7. The assay is classed as functional, organism-based. The method, boiled down:
(§2)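 Strain 630 spore challenge (10⁵, gavage) of cefoperazone-treated mice; vancomycin 0.4 mg/mL in drinking water on days 4–9. Feces diluted 1:10 in PBS and settled anaerobically 30 min. Ten-fold dilutions plated on TCCFA, incubated anaerobically at 37°C for 24 h. Result is CFU/g feces of total vegetative cells plus spores from unheated samples. Mixed-effect model with Tukey post test.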

Assay [4] has as its system Clostridioides difficile. Nature of the assay: Suppression of relapse of Clostridioides difficile 630 infection in cefoperazone-treated C57BL/6J mouse model of recurrent Clostridioides difficile 630 infection assessed as reduction in body weight loss at 0.4 mg/ml, po for 5 days from day 4 to 9 after infection with spores and […] after drug cessation. Type of assay: functional, organism-based. The essentials: as §1

Assay [5] concerns Clostridioides difficile. Briefly: Suppression of relapse of Clostridioides difficile 630 infection in cefoperazone-treated C57BL/6J mouse model of recurrent Clostridioides difficile 630 infection assessed as reduction in microbial load in feces (total vegetative cells plus spores) at 0.4 mg/ml, po for 5 days from day 4 to 9 after infection with spores and measured on day 3 after drug cessation. Type of assay: functional, organism-based. The essentials:
as §2

Assay [6] has as its system Clostridioides difficile. Briefly: Suppression of relapse of Clostridioides difficile 630 infection in cefoperazone-treated C57BL/6J mouse model of recurrent Clostridioides difficile 630 infection assessed as reduction in weight loss at 0.4 mg/ml, po for 5 days from day 4 to 9 after infection with spores and measured on day 14. More on the design: scale not given: the % may be the effect or the level left. Type of assay: functional. The method, boiled down:
as §1

Assay [7] relates to Clostridioides difficile. Nature of the assay: Suppression of relapse of Clostridioides difficile 630 infection in cefoperazone-treated C57BL/6J mouse model of recurrent Clostridioides difficile 630 infection assessed as reduction in clinical illness at 0.4 mg/ml, po for 5 days from day 4 to 9 after infection with spores measured on day day 14. The assay is classed as functional, organism-based. The essentials: as §1

For assay [8], the system named is Clostridioides difficile. Nature of the assay: Suppression of relapse of Clostridioides difficile 630 infection in cefoperazone-treated C57BL/6J mouse model of recurrent Clostridioides difficile 630 infection assessed as reduction in histopathological summary scores at 0.4 mg/ml, po for 5 days from day 4 to 9 after infection with spores measured on day day 14. Type of assay: functional, organism-based.

In assay [9] the test system is Clostridioides difficile. Nature of the assay: Suppression of relapse of Clostridioides difficile 630 infection in cefoperazone-treated C57BL/6J mouse model of recurrent Clostridioides difficile 630 infection assessed as reduction in group-Bacteroidaceae level at 0.4 mg/ml, po for 5 days from day 4 to 9 after infection with spores measured on day day 14. The assay is classed as functional, organism-based. The method, boiled down: (§3)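 Infection model: cefoperazone 0.5 mg/ml in drinking water for 5 days, 2-day washout, then 10⁵ strain 630 spores by gavage. Vancomycin 0.4 mg/mL in drinking water, days 4–9. Cecal tissue snips taken at day 14 necropsy; gut bacterial community profiled by 16S rRNA gene sequencing on Illumina MiSeq. n=6 per group.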

Assay [10] relates to Clostridioides difficile. Nature of the assay: Suppression of relapse of Clostridioides difficile 630 infection in cefoperazone-treated C57BL/6J mouse model of recurrent Clostridioides difficile 630 infection assessed as reduction in group-Proteobacteria level at 0.4 mg/ml, po for 5 days from day 4 to 9 after infection with spores measured on day day 14. The assay is classed as functional, organism-based. The method, boiled down:
as §3

Our source for the MIC and Activity values is ChEMBL document CHEMBL4610116, “Salicylanilide Analog Minimizes Relapse of Clostridioides difficile Infection in Mice” (J Med Chem, 2020).

Converted amounts (≈) assume the structure as drawn. The source made the active and inactive calls. No cut-off for these calls is given here.

`O=C(Nc1ccc(Oc2ccc(Cl)cc2)c(F)c1)c1cc(Cl)cc(Cl)c1O`: the MIC against Clostridioides difficile [1] is 0.135 µM (≈ 0.0576 µg/mL).

Turning to `O=C(Nc1ccc(Oc2ccc(Cl)cc2)c(Br)c1)c1cc(Cl)cc(Cl)c1O`, in the assay with Clostridioides difficile [1], the lowest concentration to inhibit growth (MIC) was 0.1 µM (≈ 0.0488 µg/mL).

In the assay on Clostridioides difficile [1], `O=C(Nc1ccc(Oc2ccc(Cl)cc2)c(I)c1)c1cc(Cl)cc(Cl)c1O` displayed an MIC of 0.6 µM (≈ 0.321 µg/mL).

In turn, `O=C(Nc1ccc(Oc2ccc(Cl)cc2)cc1)c1cc(Cl)cc(Cl)c1O` yielded an MIC in the assay on Clostridioides difficile [1] of 1.4 µM (≈ 0.572 µg/mL).

The compound `O=C(Nc1ccc(Oc2ccc(Cl)cc2)cc1I)c1cc(Cl)cc(Cl)c1O` yielded a minimum inhibitory concentration (MIC) against Clostridioides difficile [1] of 0.17 µM (≈ 0.0909 µg/mL).

For the compound `COc1cc(Oc2ccc(Cl)cc2)ccc1NC(=O)c1cc(Cl)cc(Cl)c1O`, the MIC against Clostridioides difficile [1] came out at 3.6 µM (≈ 1.58 µg/mL).

For the compound `O=C(Nc1ccc(Oc2ccc(Cl)cc2)c(Cl)c1)c1cc(Cl)cc(Cl)c1O`, in the assay on Clostridioides difficile [1], the MIC turned out to be 0.11 µM (≈ 0.0487 µg/mL).

`COc1cc(NC(=O)c2cc(Cl)cc(Cl)c2O)ccc1Oc1ccc(Cl)cc1` yielded an MIC in the assay on Clostridioides difficile [1] of 2.6 µM (≈ 1.14 µg/mL).

`O=C(Nc1cc(I)c(Oc2ccc(Cl)cc2)c(I)c1)c1cc(Cl)cc(Cl)c1O`: inhibition of growth in the assay on Clostridioides difficile [1] (MIC) required 0.075 µM (≈ 0.0495 µg/mL).

Compound `N#Cc1cc(NC(=O)c2cc(Cl)cc(Cl)c2O)ccc1Oc1ccc(Cl)cc1` displayed an MIC against Clostridioides difficile [1] of 0.37 µM (≈ 0.16 µg/mL).

In the case of `O=C(Nc1ccc(Oc2ccc(Cl)cc2)cc1Br)c1cc(Cl)cc(Cl)c1O`, inhibition of growth in the assay with Clostridioides difficile [1] (MIC) required 0.18 µM (≈ 0.0878 µg/mL).

`CN[C@H](CC(C)C)C(=O)N[C@H]1C(=O)N[C@@H](CC(N)=O)C(=O)N[C@H]2C(=O)N[C@H]3C(=O)N[C@H](C(=O)N[C@H](C(=O)O)c4cc(O)cc(O)c4-c4cc3ccc4O)[C@H](O)c3ccc(c(Cl)c3)Oc3cc2cc(c3O[C@@H]2O[C@H](CO)[C@@H](O)[C@H](O)[C@H]2O[C@H]2C[C@](C)(N)[C@H](O)[C@H](C)O2)Oc2ccc(cc2Cl)[C@H]1O` [VANCOMYCIN] returned a minimum inhibitory concentration (MIC) against Clostridioides difficile [1] of 2.1 µM (≈ 3.04 µg/mL). Also, the result in the assay with Clostridioides difficile [2] and in the assay on Clostridioides difficile [3] was Active. The result in the assay on Clostridioides difficile [4], in the assay with Clostridioides difficile [5], in the assay with Clostridioides difficile [7], in the assay with Clostridioides difficile [8], in the assay with Clostridioides difficile [9] and in the assay on Clostridioides difficile [10] was inactive. Further, the Activity in the assay on Clostridioides difficile [6] is on record as 10 - 26%.

Regarding `O=C(Nc1cc([N+](=O)[O-])c(Oc2ccc(Cl)cc2)c([N+](=O)[O-])c1)c1cc(Cl)cc(Cl)c1O`, the minimum inhibitory concentration (MIC) with Clostridioides difficile [1] was above 2 µM.
